Numbering of substitutions follows the chain as printed. Blank lines part the entries; values can stand above or below the molecule they belong to. Primed or numbered codes have the meaning given here. No end group written: not given here. FITC′ = fluorescein isothiocyanate
What was measured:
[1] = molecular target: T1, rTAP1/TAP2a (wild type) (Rattus norvegicus, UniProt P36370+P36372); experiment: Competitive inhibition of TC6R crosslinking, wild type TAP; assay type: binding
T1 sequence (P36370 1-725): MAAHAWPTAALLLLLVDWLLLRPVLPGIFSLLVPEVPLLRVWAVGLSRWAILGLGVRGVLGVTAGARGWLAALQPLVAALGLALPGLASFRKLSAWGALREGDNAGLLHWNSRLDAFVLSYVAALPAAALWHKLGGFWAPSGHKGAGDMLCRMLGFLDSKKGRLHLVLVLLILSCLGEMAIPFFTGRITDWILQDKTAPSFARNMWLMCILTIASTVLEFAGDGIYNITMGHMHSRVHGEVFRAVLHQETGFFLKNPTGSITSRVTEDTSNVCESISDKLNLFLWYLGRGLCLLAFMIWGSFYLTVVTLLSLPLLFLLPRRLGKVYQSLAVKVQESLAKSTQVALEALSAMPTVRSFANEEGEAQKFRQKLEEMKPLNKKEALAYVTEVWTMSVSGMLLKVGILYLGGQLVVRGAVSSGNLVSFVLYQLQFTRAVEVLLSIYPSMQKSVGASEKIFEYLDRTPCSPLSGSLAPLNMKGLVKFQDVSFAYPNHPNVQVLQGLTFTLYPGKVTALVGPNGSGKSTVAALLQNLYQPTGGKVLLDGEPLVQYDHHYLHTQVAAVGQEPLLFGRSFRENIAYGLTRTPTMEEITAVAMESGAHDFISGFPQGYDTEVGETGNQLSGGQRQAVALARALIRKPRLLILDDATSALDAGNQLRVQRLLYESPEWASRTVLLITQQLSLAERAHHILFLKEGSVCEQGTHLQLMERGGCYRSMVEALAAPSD
T1 sequence (P36372 1-703): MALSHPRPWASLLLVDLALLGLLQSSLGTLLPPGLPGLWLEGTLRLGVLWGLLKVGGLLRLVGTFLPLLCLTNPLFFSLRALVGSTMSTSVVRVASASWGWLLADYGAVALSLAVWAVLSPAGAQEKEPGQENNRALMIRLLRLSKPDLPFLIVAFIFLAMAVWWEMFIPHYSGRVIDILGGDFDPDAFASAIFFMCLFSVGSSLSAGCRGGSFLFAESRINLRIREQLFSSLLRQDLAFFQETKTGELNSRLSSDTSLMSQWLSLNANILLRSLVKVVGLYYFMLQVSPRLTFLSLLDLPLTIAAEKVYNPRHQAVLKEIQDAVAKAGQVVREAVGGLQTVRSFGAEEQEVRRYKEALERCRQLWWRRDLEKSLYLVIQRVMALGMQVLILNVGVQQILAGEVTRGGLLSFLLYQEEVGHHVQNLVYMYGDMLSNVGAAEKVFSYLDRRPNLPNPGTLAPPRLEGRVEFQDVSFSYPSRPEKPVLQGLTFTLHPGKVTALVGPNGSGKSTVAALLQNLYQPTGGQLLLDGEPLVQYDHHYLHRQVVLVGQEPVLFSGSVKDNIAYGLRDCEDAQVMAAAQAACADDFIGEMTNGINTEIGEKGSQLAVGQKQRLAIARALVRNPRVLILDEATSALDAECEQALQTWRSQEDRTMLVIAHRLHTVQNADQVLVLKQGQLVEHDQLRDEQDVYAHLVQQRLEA
In short: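 Rat TAP1/TAP2a expressed in baculovirus-infected Sf21 microsomes. Microsomes were incubated with 1 μM FITC-lysine peptide with Cys at position 6, plus unlabeled competitor peptide, on ice for 10 min in PBS pH 7.4. BMOE was added (0.2 mM final) for 10 min at room temperature and quenched with 10 mM DTT. Products were resolved by SDS-PAGE and fluorescence imaged at 520 nm.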

[2] = molecular target: T2, rTAP1/TAP2a(E218M) (Rattus norvegicus, UniProt P36370+P36372, E218M); experiment: Peptide transport assay, E218M mutant; assay type: biochemical; conditions: FITC-labeled peptide 1 μM, 37 °C, 5 min, with or without 5 mM ATP
T2 sequence (P36370 1-725): T1 sequence (P36370 1-725)
T2 sequence (P36372 1-703 E218M): T1 sequence (P36372 1-703) with E218M
In short: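 Sf21 cells were grown to confluence and infected with baculoviruses (MOI 5–20) expressing His-tagged rTAP1 and Flag-tagged rTAP2 variants; microsomes were made after 72 h. Lysis was in 1% NP40, and glycosylated peptide was recovered on Con A-Sepharose. Fluorescence was read in triplicate to give +ATP/−ATP ratios, normalized to wild type (100%) and TAP-free microsomes (0%). Paired two-tailed t-tests were applied.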

[3] = molecular target: T3, wild type rat TAP1/TAP2a complex (rat) (UniProt P36370); experiment: cross-linking
T3 sequence (P36370 whole entry, looked up): T1 sequence (P36370 1-725)
T3 sequence (P36372 whole entry, looked up): T1 sequence (P36372 1-703)

[4] = molecular target: T4, rTAP1/TAP2a(E218M) (rat) (UniProt P36370); experiment: cross-linking
T4 sequence (P36370 1-725 with E218M, looked up): T1 sequence (P36370 1-725)
T4 sequence (P36372 1-703 with E218M, looked up): T1 sequence (P36372 1-703) with E218M

[5] = molecular target: T5, rTAP1/TAP2a(E218M/Q262R/S265P/L266F) (rat) (UniProt P36370); experiment: cross-linking
T5 sequence (P36370 1-725 with E218M Q262R S265P L266F, looked up): T1 sequence (P36370 1-725)
T5 sequence (P36372 1-703 with E218M Q262R S265P L266F, looked up): T1 sequence (P36372 1-703) with E218M, Q262R, S265P, L266F

Molecule: RYWANATKSR [RR]
IC50 [1]: 300 nM

effect of mutation on transport efficiency versus wild type [2]: did not significantly affect
Molecule: TVDNK*TAYV

Kd [3]: 417 nM
Kd [4]: 339 nM
Kd [5]: 107 nM
Molecule: TVDNK(FITC′)CAYV [TVDNK*CAYV (TC6V), FITC-labeled]

IC50 [3]: > 2000 nM
Molecule: TVDNKTAYR […, unlabeled competitor peptide]

Kd [3]: 187 nM
Molecule: TVDNK(FITC′)CAYR [TVDNK*CAYR (TC6R), FITC-labeled]

From article PMC4681580 (Journal of immunology (Baltimore, Md. : 1950), 2015)
